Measured values taken from paper PMC11383987 (bioRxiv, 2024).
Changes are numbered by the printed parent chain.

How the values were obtained:
[1] = test system: A. thaliana stem segments (wild type and pin1 mutants); test: Arabidopsis stem segment transport assay; parameters: species or system Arabidopsis thaliana
Procedure, shortened: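 Stem sections (2 cm) were cut above the rosette of 5-week-old Col-0 or pin1 plants. They were inverted into buffer (500 pM IAA, 1% sucrose, 5 mM MES pH 5.5) ± 100 μM NPA for 2 h. They were then moved to buffer with 417 nM [3H]-IAA or [3H]-2,4-D ± NPA for 2 h. Three 5 mm segments were dissected and counted by liquid scintillation.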

PIN8 N117A = target: T1, PIN8 N117A (Arabidopsis thaliana, UniProt Q9LFP6, N117A); test: SSM electrophysiology peak current response, PIN8 N117A proteoliposomes; type: biochemical; conditions: 100 μM or 2 mM substrate, relative to WT
T1 sequence (Q9LFP6 1-367 N117A): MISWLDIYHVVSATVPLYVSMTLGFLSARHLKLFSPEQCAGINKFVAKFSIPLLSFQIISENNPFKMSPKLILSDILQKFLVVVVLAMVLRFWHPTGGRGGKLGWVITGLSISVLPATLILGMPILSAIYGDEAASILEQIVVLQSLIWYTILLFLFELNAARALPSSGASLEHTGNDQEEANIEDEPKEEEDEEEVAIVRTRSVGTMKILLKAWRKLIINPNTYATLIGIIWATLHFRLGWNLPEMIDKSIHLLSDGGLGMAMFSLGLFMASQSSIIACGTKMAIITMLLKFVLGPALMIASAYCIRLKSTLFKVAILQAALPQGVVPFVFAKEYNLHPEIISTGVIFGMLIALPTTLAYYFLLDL
Procedure, shortened: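 The N117A point mutant of PIN8 was made by site-directed mutagenesis. It was reconstituted in proteoliposomes in Ca2+-free Ringer pH 7.4 and immobilised on SSM sensors. Peak currents were recorded after a single solution exchange to 100 μM or 2 mM substrate and expressed relative to wild type. Mean ± s.e.m., n = 3 sensors; one-way ANOVA.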

PIN8 [2] = target: T2, PIN8 (Arabidopsis thaliana, UniProt Q9LFP6); test: Xenopus oocyte efflux assay, PIN8; type: cell-based; conditions: PIN8 in oocytes, NPA-sensitive, internal concentration 1 µM
T2 sequence (Q9LFP6 1-367): T1 sequence (Q9LFP6 1-367 N117A) with A117N
Procedure, shortened: (§1)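 Xenopus oocytes received 150 ng PIN8 or PIN3 cRNA; PIN3 was given with or without 75 ng PID kinase cRNA. [3H]-IAA or [3H]-2,4-D was injected to an internal 1 µM, ± 10 μM NPA internally. Residual radioactivity per oocyte was counted by scintillation over a time course (10 oocytes per point) and set against the initial 100%. %/min rates came from linear regression; each replicate used a different female.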

A. thaliana PIN3 = test: Xenopus oocyte efflux assay, PIN3 with PID kinase; type: cell-based, Arabidopsis thaliana; conditions: PIN3 with PID kinase in oocytes, NPA-sensitive, internal concentration 1 µM
Procedure, shortened: as §1

PIN8 Y150F = target: T3, PIN8 Y150F (Arabidopsis thaliana, UniProt Q9LFP6, Y150F); test: SSM electrophysiology peak current response, PIN8 Y150F proteoliposomes; type: biochemical; conditions: for Imax: PIN8 Y150F
T3 sequence (Q9LFP6 1-367 Y150F): T1 sequence (Q9LFP6 1-367 N117A) with A117N, Y150F

PIN8 S55A/S146A = target: T4, PIN8 S55A/S146A (Arabidopsis thaliana, UniProt Q9LFP6, S146A/S55A); test: SSM electrophysiology peak current response, PIN8 S55A/S146A proteoliposomes; type: biochemical; conditions: for Imax: PIN8 S55A/S146A
T4 sequence (Q9LFP6 1-367 S55A/S146A): T1 sequence (Q9LFP6 1-367 N117A) with S55A, A117N, S146A

PIN8 [3] = target: T2, PIN8; test: KD of substrate binding by competition with NPA binding current; conditions: KD relative to IAA
Procedure, shortened: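 Purified PIN8 (LMNG) was reconstituted at LPR 10 into soy polar lipid/POPC liposomes in Ca2+-free Ringer pH 7.4 and adsorbed on SSM sensors. Current from 100 µM NPA was recorded with test compound at 0–1000 µM in both activating and non-activating solutions (3 s single exchange). KD was taken as the half-maximal point of a one-site fit of peak current inhibition. n = 3 sensors, 3 technical replicates each.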

PIN8 [4] = target: T2, PIN8; conditions: read-out: KD of IAA binding by PIN8, previously described; cited from earlier work

effect of S55A/S146A double mutation on affinity (PIN8 S55A/S146A; PIN8 S55A/S146A vs WT)	Compound	transport in pin1 mutants ([1]; pin1 mutant stem segments)	transport lower than IAA transport ([1]; wildtype plants, stem segments)	current response with N117A mutation (PIN8 N117A)	2,4-D export transport rate relative to that determined for IAA (PIN8 [2])	2,4-D export rate relative to the IAA transport rate (A. thaliana PIN3)	EC50 (PIN8 Y150F)	Imax (PIN8 Y150F)	EC50 (PIN8 S55A/S146A)	Imax (PIN8 S55A/S146A)	affinity lower compared to IAA (PIN8 [3])	Kd (PIN8 [4])
	O=C(O)COc1ccc(Cl)cc1Cl [2,4-D, 2,4-dichlorophenoxyacetic acid]	completely abolished	about 20 fold	abolishes the current response	about half	about half	816 ± 275 µM	8 ± 2 nA	38 ± 6 µM	9 ± 2 nA		
	O=C(O)COc1ccc(Cl)cc1 [4-CPA, 4-chlorophenoxyacetic acid]			abolishes the current response			710 ± 228 µM	5 ± 0.9 nA	81 ± 3 µM	11 ± 0.9 nA	~ 8 fold	
no effect	O=C(O)Cc1c[nH]c2ccccc12 [IAA, indole-3-acetic acid]						452 ± 32 µM	6 ± 2 nA	341 ± 128 µM	7 ± 2 nA		40 ± 15 µM
